From ChEMBL document CHEMBL1828519, “Tricyclic thiazolopyrazole derivatives as metabotropic glutamate receptor 4 positive allosteric modulators” (J Med Chem, 2011)
Values after ≈ are worked out from the molar mass of the structure shown.

Legend:
[1] = Intrinsic clearance in human microsomes; type: ADME, Microsome
Method in brief: (§1)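 Intrinsic clearance measured in rat and human liver microsomes. Hepatic blood flow references given as 20 mL/min for rat and 1.5 L/min for human.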

[2] = molecular target: T1, Metabotropic glutamate receptor 4 (Homo sapiens, UniProt Q14833); test: Positive allosteric modulation of human mGlu4 receptor expressed in BHK cells assessed as potentiation of glutamate-induced calcium mobilization after 1 hr by FLIPR assay; type: functional, cell-based
Method in brief: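 Stable BHK line co-expressing human mGlu4 and murine Gα15, plated on poly-D-lysine 24 h ahead. Cells loaded 1 h at 37 °C, 5% CO2 with Calcium 3 dye in HBSS/20 mM HEPES pH 7.4, 0.1% BSA, 2.5 mM probenecid. Test agent added with an EC20 glutamate challenge. Peak fluorescence change read by FLIPR and fitted to the Hill equation. At least two independent runs in duplicate, means reported.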

[3] = Apparent permeability of the compound by PAMPA assay; type: ADME
Method in brief: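 Passive permeability measured in a PAMPA assay.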

[4] = Intrinsic clearance in rat microsomes; type: ADME, Microsome; method in brief: as §1
[5] = Plasma protein binding in rat; type: ADME, cell-free; conditions: read-out: PPB (converted)
[6] = Plasma protein binding in human; type: ADME, cell-free; conditions: read-out: PPB (converted)
[7] = Kinetic solubility of the compound at pH 7.4 at room temperature; type: physicochemical; conditions: buffer, read-out: Kinetic_solubility
Method in brief: (§2)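 Kinetic solubility measured from DMSO stock solutions at room temperature. Assay run at the pH named in each line.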

[8] = molecular target: T1, Metabotropic glutamate receptor 4; test: Positive allosteric modulation of human mGlu4 receptor expressed in BHK cells assessed as potentiation of glutamate-induced response after 1 hr by FLIPR assay relative to glutamate; type: cell-based
Method in brief: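 BHK cells stably co-expressing human mGlu4 and murine G-protein […], grown in DMEM at 37 °C, 5% CO₂. Cells seeded 24 h before assay, then loaded with Calcium 3 no-wash dye in HBSS/HEPES pH 7.4 with 0.1% BSA and 2.5 mM probenecid for 1 h at 37 °C. FLIPR calcium read after stimulation with EC₂₀ glutamate plus compound. Emax is percent of maximal glutamate response. Mean of ≥2 independent duplicate experiments.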

[9] = molecular target: T2, Metabotropic glutamate receptor 7 (Homo sapiens, UniProt Q14831); test: Negative allosteric modulation of mGlu7 receptor
[10] = Fraction unbound in rat plasma; type: ADME, cell-free
[11] = molecular target: T3, Metabotropic glutamate receptor 2 (Homo sapiens, UniProt Q14416); test: Negative allosteric modulation of mGlu2 receptor
[12] = molecular target: T4, Metabotropic glutamate receptor 5 (Homo sapiens, UniProt P41594); test: Negative allosteric modulation of mGlu5 receptor
[13] = molecular target: T3, Metabotropic glutamate receptor 2; test: Positive allosteric modulation of mGlu2 receptor assessed as potentiation of glutamate-induced calcium mobilization; type: functional
[14] = molecular target: T5, Metabotropic glutamate receptor 1 (Homo sapiens, UniProt Q13255); test: Positive allosteric modulation of mGlu1 receptor assessed as potentiation of glutamate-induced calcium mobilization; type: functional
[15] = Lipophilicity, log D of the compound at pH 7.4; type: physicochemical; conditions: buffer
[16] = molecular target: T5, Metabotropic glutamate receptor 1; test: Negative allosteric modulation of mGlu1 receptor
P-gp (MDR1) [17] = test: Apparent permeability from apical to basolateral side of dog MDCK cells expressing human MDR1 by P-gp substrate assay; type: ADME, cell-based, Canis lupus familiaris
Method in brief: (§3)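 MDCK cells transfected with human MDR1, used as a P-gp substrate assay. Permeability measured in both directions, apical-to-basolateral and basolateral-to-apical. The efflux ratio is taken as B→A over A→B.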

[18] = molecular target: T6, Metabotropic glutamate receptor 3 (Homo sapiens, UniProt Q14832); test: Negative allosteric modulation of mGlu3 receptor
[19] = molecular target: T2, Metabotropic glutamate receptor 7; test: Positive allosteric modulation of mGlu7 receptor assessed as potentiation of glutamate-induced calcium mobilization; type: functional
[20] = molecular target: T4, Metabotropic glutamate receptor 5; test: Positive allosteric modulation of mGlu5 receptor assessed as potentiation of glutamate-induced calcium mobilization; type: functional
P-gp (MDR1) [21] = test: Apparent permeability from basolateral to apical side of dog MDCK cells expressing human MDR1 by P-gp substrate assay; type: ADME, cell-based, Canis lupus familiaris; method in brief: as §3
[22] = Kinetic solubility of the compound at pH 1.5 at room temperature; type: physicochemical; conditions: buffer, read-out: Kinetic_solubility; method in brief: as §2
[23] = Drug uptake in Sprague-Dawley rat brain at 10 mg/kg, po after 1 hr; type: ADME, organism-based; set-up: dose 10 mg/kg, route oral; conditions: read-out: Drug uptake
Method in brief: (§4)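 Sprague-Dawley rats given 10 mg/kg orally as a suspension in 20% aqueous hydroxypropyl-β-cyclodextrin. Plasma and brain levels taken at 1 h post-dose. Brain/plasma ratio derived from these levels.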

[24] = molecular target: T6, Metabotropic glutamate receptor 3; test: Positive allosteric modulation of mGlu3 receptor assessed as potentiation of glutamate-induced calcium mobilization; type: functional
[25] = Plasma concentration in Sprague-Dawley rat at 10 mg/kg, po after 1 hr; type: ADME, organism-based; set-up: dose 10 mg/kg, route oral; method in brief: as §4
[26] = Fraction unbound in rat brain; type: ADME, tissue-based
Method in brief: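 Brain free fraction determined by dialysis of rat brain homogenate.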

[27] = Ratio of drug level in brain to plasma of Sprague-Dawley rat at 10 mg/kg, po after 1 hr; type: ADME, organism-based; set-up: dose 10 mg/kg, route oral; conditions: read-out: BPR; method in brief: as §4
[28] = Fraction unbound in human plasma; type: ADME, cell-free
[29] = Drug uptake in Sprague-Dawley rat cerebrospinal fluid at 10 mg/kg, sc after 1 hr

T1 sequence (Q14833 whole entry): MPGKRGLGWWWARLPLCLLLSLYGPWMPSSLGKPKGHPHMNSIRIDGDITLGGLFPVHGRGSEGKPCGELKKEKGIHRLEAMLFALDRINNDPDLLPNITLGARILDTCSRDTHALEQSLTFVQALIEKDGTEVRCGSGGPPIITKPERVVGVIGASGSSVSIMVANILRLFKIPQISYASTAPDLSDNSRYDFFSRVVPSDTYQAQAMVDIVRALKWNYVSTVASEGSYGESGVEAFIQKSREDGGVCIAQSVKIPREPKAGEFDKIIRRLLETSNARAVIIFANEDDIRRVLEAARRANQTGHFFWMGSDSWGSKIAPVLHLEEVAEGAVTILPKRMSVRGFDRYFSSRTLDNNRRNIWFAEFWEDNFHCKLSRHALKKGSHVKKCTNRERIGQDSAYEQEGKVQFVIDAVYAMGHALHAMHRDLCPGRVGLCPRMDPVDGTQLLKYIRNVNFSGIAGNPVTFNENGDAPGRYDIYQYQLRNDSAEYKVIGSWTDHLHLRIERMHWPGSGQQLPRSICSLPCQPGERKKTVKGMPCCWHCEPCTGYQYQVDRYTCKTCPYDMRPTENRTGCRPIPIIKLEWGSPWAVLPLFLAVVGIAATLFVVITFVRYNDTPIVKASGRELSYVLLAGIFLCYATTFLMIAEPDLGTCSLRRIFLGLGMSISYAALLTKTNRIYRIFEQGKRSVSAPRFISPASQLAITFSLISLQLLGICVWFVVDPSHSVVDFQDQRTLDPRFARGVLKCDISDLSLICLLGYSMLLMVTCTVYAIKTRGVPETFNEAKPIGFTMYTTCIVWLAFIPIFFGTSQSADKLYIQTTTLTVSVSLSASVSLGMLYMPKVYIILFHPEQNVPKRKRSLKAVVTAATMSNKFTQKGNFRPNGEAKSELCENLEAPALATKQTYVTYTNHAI
T5 sequence (Q13255 whole entry): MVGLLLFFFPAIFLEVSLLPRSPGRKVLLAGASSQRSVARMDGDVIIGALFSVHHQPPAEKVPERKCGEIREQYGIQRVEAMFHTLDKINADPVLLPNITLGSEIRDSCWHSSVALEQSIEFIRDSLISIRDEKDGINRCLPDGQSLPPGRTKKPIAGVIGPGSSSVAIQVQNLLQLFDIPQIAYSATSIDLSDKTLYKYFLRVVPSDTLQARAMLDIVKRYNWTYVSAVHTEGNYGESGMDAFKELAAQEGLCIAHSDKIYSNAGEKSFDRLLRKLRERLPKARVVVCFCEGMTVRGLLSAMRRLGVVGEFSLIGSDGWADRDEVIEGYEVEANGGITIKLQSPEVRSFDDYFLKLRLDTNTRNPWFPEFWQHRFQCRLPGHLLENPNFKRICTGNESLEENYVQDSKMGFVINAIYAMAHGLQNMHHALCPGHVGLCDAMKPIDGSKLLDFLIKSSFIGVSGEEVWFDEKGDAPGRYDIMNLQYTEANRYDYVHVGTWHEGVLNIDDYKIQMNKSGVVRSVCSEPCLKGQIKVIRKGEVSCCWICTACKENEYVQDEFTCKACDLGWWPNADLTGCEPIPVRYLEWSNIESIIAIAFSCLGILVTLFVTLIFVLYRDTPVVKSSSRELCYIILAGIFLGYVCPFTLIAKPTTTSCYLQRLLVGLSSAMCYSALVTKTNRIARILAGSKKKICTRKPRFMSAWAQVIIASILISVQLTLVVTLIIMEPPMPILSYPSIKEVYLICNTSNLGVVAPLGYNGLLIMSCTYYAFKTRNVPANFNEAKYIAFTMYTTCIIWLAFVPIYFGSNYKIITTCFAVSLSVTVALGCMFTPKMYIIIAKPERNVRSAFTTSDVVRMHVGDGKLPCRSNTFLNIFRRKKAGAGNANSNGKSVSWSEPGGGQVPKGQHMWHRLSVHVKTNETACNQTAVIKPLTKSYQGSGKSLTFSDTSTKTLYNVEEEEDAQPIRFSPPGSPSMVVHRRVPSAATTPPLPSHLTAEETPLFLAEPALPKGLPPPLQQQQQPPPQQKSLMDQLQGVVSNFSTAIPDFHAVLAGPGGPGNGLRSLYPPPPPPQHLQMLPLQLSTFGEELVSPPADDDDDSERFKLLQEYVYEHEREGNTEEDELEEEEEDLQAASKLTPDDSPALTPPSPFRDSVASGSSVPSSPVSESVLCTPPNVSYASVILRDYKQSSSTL
T4 sequence (P41594 whole entry): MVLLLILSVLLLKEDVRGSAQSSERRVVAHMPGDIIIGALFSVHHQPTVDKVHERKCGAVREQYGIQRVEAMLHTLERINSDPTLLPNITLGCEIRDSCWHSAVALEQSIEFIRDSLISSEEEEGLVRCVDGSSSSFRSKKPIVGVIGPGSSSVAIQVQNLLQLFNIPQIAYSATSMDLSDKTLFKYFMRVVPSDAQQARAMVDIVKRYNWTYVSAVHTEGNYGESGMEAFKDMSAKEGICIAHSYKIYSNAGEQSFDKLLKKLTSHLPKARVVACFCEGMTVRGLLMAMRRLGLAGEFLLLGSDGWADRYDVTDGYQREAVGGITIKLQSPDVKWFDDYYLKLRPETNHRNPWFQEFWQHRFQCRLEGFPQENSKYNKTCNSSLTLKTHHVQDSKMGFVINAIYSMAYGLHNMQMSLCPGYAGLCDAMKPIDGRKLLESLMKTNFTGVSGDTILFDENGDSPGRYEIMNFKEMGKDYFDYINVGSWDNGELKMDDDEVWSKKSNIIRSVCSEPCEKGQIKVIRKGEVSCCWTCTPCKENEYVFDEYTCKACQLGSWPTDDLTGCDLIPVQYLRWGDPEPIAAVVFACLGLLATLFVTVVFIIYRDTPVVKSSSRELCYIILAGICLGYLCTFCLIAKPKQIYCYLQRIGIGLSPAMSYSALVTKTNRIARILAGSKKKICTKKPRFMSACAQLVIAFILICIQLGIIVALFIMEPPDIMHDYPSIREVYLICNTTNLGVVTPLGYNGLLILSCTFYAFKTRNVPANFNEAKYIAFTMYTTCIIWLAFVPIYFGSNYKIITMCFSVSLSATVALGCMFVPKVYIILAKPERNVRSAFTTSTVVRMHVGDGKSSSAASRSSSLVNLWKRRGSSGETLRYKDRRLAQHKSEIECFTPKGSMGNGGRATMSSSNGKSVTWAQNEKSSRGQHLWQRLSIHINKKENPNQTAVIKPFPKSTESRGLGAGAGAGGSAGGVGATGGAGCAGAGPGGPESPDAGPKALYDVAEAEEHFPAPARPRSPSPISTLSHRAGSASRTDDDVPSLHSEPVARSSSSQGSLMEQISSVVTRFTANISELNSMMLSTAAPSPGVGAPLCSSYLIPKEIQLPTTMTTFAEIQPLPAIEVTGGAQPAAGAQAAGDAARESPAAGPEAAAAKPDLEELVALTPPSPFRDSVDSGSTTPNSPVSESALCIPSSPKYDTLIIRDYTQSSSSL
T2 sequence (Q14831 whole entry): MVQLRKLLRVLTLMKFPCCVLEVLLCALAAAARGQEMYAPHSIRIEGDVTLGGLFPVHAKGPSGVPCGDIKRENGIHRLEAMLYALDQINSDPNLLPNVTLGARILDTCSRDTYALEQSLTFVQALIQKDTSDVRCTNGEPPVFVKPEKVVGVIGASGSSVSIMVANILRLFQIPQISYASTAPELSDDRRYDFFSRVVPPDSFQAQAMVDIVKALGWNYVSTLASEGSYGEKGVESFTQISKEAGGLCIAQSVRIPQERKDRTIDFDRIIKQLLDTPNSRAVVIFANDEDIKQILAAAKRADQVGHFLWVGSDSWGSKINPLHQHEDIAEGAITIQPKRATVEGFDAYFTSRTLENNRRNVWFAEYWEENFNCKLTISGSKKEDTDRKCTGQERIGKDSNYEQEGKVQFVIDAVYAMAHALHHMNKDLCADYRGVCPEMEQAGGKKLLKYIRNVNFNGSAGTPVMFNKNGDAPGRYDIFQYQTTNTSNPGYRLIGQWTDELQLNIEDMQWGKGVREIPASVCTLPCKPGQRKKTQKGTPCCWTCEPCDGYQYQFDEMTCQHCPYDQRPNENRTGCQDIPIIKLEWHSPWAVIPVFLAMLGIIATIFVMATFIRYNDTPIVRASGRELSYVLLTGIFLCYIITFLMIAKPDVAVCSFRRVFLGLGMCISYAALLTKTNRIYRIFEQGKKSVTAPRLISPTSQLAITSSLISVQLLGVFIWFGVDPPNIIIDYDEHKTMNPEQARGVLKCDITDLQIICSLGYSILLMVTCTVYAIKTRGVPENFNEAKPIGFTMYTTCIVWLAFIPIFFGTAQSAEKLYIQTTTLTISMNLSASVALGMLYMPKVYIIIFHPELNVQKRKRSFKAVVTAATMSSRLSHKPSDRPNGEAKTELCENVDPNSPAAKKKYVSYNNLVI
T6 sequence (Q14832 whole entry): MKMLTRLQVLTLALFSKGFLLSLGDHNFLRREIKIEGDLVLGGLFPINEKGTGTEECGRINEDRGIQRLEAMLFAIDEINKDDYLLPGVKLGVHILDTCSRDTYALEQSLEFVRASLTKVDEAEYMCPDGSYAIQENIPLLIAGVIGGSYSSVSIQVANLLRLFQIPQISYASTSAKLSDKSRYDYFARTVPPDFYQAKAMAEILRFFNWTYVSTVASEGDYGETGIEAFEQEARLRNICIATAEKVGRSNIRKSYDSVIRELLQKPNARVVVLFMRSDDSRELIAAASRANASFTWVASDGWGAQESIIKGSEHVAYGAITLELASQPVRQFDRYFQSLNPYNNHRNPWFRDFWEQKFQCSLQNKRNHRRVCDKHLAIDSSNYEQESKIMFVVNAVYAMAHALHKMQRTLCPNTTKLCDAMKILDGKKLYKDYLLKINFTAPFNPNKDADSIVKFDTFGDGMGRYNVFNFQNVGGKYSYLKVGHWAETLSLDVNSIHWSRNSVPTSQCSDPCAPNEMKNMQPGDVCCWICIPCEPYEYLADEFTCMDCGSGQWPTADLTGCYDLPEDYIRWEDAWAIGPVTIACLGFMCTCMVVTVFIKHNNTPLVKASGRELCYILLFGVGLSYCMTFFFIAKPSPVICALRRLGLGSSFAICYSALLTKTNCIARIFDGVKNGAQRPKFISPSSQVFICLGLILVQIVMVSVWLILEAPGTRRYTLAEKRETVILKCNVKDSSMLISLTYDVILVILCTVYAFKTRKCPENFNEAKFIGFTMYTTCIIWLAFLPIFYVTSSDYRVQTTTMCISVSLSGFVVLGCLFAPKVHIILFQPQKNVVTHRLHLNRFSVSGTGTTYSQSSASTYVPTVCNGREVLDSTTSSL

SMILES: c1cnc(Nc2nc3c(s2)CCc2[nH]ncc2-3)nc1
- CL [1]: 4.4 L/min
- EC50 [2]: 0.065 µM
- Papp [3]: 3.4 ×10⁻⁶ cm/s
- CL [4]: 42 mL/min
- fraction unbound [5]: 0.105
- fraction unbound [6]: 0.036
- solubility kinetic [7]: 20 µM (≈ 5.41 µg/mL)

SMILES: CCNc1cccc(Nc2nc3c(s2)CCCc2n[nH]cc2-3)n1
- EC50 [2]: 0.6 µM
- Papp [3]: 3.1 ×10⁻⁶ cm/s
- Emax [8]: 63%
- solubility kinetic [7]: 0.9 µM (≈ 0.294 µg/mL)

SMILES: Cc1ccc(Nc2nc3c(s2)CCc2n[nH]cc2-3)nc1
- EC50 [2]: > 10 µM
- Papp [3]: 1.9 ×10⁻⁶ cm/s
- Emax [8]: 12%
- solubility kinetic [7]: < 0.1 µM

SMILES: COC(=O)c1cccc(Nc2nc3c(s2)CCCc2n[nH]cc2-3)n1
- EC50 [2]: > 10 µM
- Papp [3]: 0.1 ×10⁻⁶ cm/s
- Emax [8]: 5%
- solubility kinetic [7]: 1.9 µM (≈ 0.649 µg/mL)

SMILES: c1[nH]nc2c1-c1nc(NC3CCCCC3)sc1CCC2
- EC50 [2]: 1.3 µM
- Papp [3]: 2.8 ×10⁻⁶ cm/s
- Emax [8]: 150%
- solubility kinetic [7]: < 0.1 µM

SMILES: c1cnc(Nc2nc3c(s2)CCCc2[nH]ncc2-3)nc1
- IC50 [9]: > 10 µM
- fraction unbound [10]: 0.006
- CL [1]: 9 L/min
- IC50 [11]: > 10 µM
- IC50 [12]: > 10 µM
- EC50 [13]: > 10 µM
- EC50 [14]: > 10 µM
- logD [15]: 3.8
- IC50 [16]: > 10 µM
- Papp A→B (P-gp (MDR1) [17]): 33 ×10⁻⁶ cm/s
- IC50 [18]: > 10 µM
- EC50 [19]: > 10 µM
- EC50 [20]: > 10 µM
- EC50 [2]: 0.007 µM
- Papp B→A (P-gp (MDR1) [21]): 21 ×10⁻⁶ cm/s
- Papp [3]: 1.5 ×10⁻⁶ cm/s
- solubility kinetic [22]: 100 µM (≈ 28.4 µg/mL)
- concentration at 1 h [23]: 3.1 ng/g
- EC50 [24]: > 10 µM
- concentration at 1 h [25]: 0.7 ng/mL
- CL [4]: 92 mL/min
- fraction unbound [5]: 0.006
- fraction unbound [6]: 0.031
- fraction unbound [26]: 0.016
- solubility kinetic [7]: 3 µM (≈ 0.853 µg/mL)

SMILES: CCOc1cccc(Nc2nc3c(s2)CCCc2n[nH]cc2-3)n1
- EC50 [2]: 0.29 µM
- Papp [3]: < 0.1 ×10⁻⁶ cm/s
- Emax [8]: 78%
- solubility kinetic [7]: < 0.1 µM

SMILES: c1ccc(Nc2nc3c(s2)CCCc2[nH]ncc2-3)nc1
- IC50 [9]: > 10 µM
- Kp at 1 h [27]: 0.8
- fraction unbound [10]: 0.011
- CL [1]: 10 L/min
- IC50 [11]: > 10 µM
- IC50 [12]: > 10 µM
- EC50 [13]: > 10 µM
- EC50 [14]: > 10 µM
- logD [15]: 5
- IC50 [16]: > 10 µM
- Papp A→B (P-gp (MDR1) [17]): 24 ×10⁻⁶ cm/s
- IC50 [18]: > 10 µM
- EC50 [19]: > 10 µM
- EC50 [20]: > 10 µM
- EC50 [2]: 0.009 µM
- Papp B→A (P-gp (MDR1) [21]): 13 ×10⁻⁶ cm/s
- Papp [3]: 9.4 ×10⁻⁶ cm/s
- solubility kinetic [22]: 240 µM (≈ 68 µg/mL)
- concentration at 1 h [23]: 200 ng/g
- EC50 [24]: > 10 µM
- concentration at 1 h [25]: 259 ng/mL
- CL [4]: 36 mL/min
- fraction unbound [5]: 0.011
- fraction unbound [6]: 0.006
- fraction unbound [26]: 0.0043
- solubility kinetic [7]: 1.2 µM (≈ 0.34 µg/mL)

SMILES: c1ccc(Nc2nc(-c3cn[nH]c3)cs2)nc1
- fraction unbound [28]: 0.035
- Kp at 1 h [27]: 1
- fraction unbound [10]: 0.092
- CL [1]: 11 L/min
- logD [15]: 3.1
- concentration at 1 h [29]: 52 ng/mL
- EC50 [2]: 0.41 µM
- Papp [3]: 32.9 ×10⁻⁶ cm/s
- solubility kinetic [22]: 220 µM (≈ 53.5 µg/mL)
- Emax [8]: 72%
- concentration at 1 h [23]: 744 ng/g
- concentration at 1 h [25]: 766 ng/mL
- CL [4]: 61 mL/min
- fraction unbound [26]: 0.014
- solubility kinetic [7]: 120 µM (≈ 29.2 µg/mL)

SMILES: Cc1cccc(Nc2nc3c(s2)CCc2[nH]ncc2-3)n1
- CL [1]: 48 L/min
- EC50 [2]: 0.91 µM
- Papp [3]: 2 ×10⁻⁶ cm/s
- CL [4]: 400 mL/min
- solubility kinetic [7]: 2.9 µM (≈ 0.822 µg/mL)

SMILES: Cc1ccnc(Nc2nc3c(s2)CCc2n[nH]cc2-3)c1
- EC50 [2]: > 10 µM
- Papp [3]: 12.4 ×10⁻⁶ cm/s
- Emax [8]: 11%
- solubility kinetic [7]: 9 µM (≈ 2.55 µg/mL)

SMILES: c1ccc(Nc2nc3c(s2)CCc2[nH]ncc2-3)nc1
- IC50 [9]: > 10 µM
- Kp at 1 h [27]: 0.5
- fraction unbound [10]: 0.023
- CL [1]: 5.6 L/min
- IC50 [11]: > 10 µM
- IC50 [12]: > 10 µM
- EC50 [13]: > 10 µM
- EC50 [14]: > 10 µM
- logD [15]: 4
- IC50 [16]: > 10 µM
- Papp A→B (P-gp (MDR1) [17]): 22 ×10⁻⁶ cm/s
- IC50 [18]: > 10 µM
- EC50 [19]: > 10 µM
- EC50 [20]: > 10 µM
- EC50 [2]: 0.22 µM
- Papp B→A (P-gp (MDR1) [21]): 7.7 ×10⁻⁶ cm/s
- Papp [3]: 3 ×10⁻⁶ cm/s
- solubility kinetic [22]: 220 µM (≈ 59.3 µg/mL)
- concentration at 1 h [23]: 517 ng/g
- EC50 [24]: > 10 µM
- concentration at 1 h [25]: 987 ng/mL
- CL [4]: 37 mL/min
- fraction unbound [5]: 0.023
- fraction unbound [6]: 0.008
- fraction unbound [26]: 0.0043
- solubility kinetic [7]: 0.1 µM (≈ 0.0269 µg/mL)

SMILES: OCc1cccc(Nc2nc3c(s2)CCCc2n[nH]cc2-3)n1
- EC50 [2]: 2.7 µM
- Papp [3]: 38.8 ×10⁻⁶ cm/s
- Emax [8]: 76%
- solubility kinetic [7]: 30 µM (≈ 9.4 µg/mL)

SMILES: Cc1ccc(Nc2nc3c(s2)CCCc2n[nH]cc2-3)nn1
- EC50 [2]: > 10 µM
- Papp [3]: 31 ×10⁻⁶ cm/s
- Emax [8]: 6.3%
- solubility kinetic [7]: 21 µM (≈ 6.27 µg/mL)

SMILES: COCCOc1cccc(Nc2nc3c(s2)CCCc2n[nH]cc2-3)n1
- EC50 [2]: 0.39 µM
- Papp [3]: 0.1 ×10⁻⁶ cm/s
- Emax [8]: 90%
- solubility kinetic [7]: 0.1 µM (≈ 0.0357 µg/mL)

SMILES: c1cc(Nc2nc3c(s2)CCCc2n[nH]cc2-3)ncn1
- EC50 [2]: 1.3 µM
- Papp [3]: 41 ×10⁻⁶ cm/s
- Emax [8]: 150%
- solubility kinetic [7]: 1.8 µM (≈ 0.512 µg/mL)

SMILES: Cc1cc(Nc2nc3c(s2)CCCc2[nH]ncc2-3)[nH]n1
- EC50 [2]: 2.4 µM
- Papp [3]: 15 ×10⁻⁶ cm/s
- solubility kinetic [7]: 10 µM (≈ 2.86 µg/mL)
